Assay outcomes deposited in PubChem BioAssay by several laboratories.
M1 antagonist = M1 muscarinic receptor (rat) antagonism; AID 628; 64,000 compounds, 3.4% hits; P08482; B-score at 10 µM; CHO-M1 cells, Fluo-4 calcium, ACh EC80 antagonist mode; active compounds read low;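 active = calcium fluorescence response, raw or row-and-column corrected B-score, differing from the plate sample mean either way at a set confidence level, mostly lower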
mHtt clearance = mutant huntingtin protein clearance | HeLa Exon1htt(103Q)mCFP, aggregate imaging; zero = plate's median compound well | inhibition, % at 1.5 µM | 47,000 compounds, 0.42% hits | AID 853;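 active = inhibition of aggregate fluorescence above about 70%, also judged a hit by eye on the cell image, limit read from the data, passing the limit was not always enough; inconclusive = no rule stated for this call; inactive = not judged a hit on image review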;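 note: cells exposed to compound for three days before fixation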
Jurkat tox 60K = cytotoxic compounds reducing Jurkat cell viability. inhibition, % at 4 µM. Jurkat E6.1 viability, ATP luminescence, 48 h. 56,000 compounds, 1.2% hits;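 active = inhibition above the mean inhibition of all tested compounds plus 3 SD, cut at about 28% in these data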
D1 mod = allosteric modulators of human D1 dopamine receptor | HEK293 D1, CRE-luciferase, dopamine EC30 potentiation; actives deviate in either direction | B-score at 10 µM | 58,000 compounds, 5.9% hits;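 active = luminescence count or its row- and column-corrected plate score outside the 99.7% band of the plate's sample wells, on either side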
M1 agonist = activates the M1 muscarinic receptor | CHO-M1 cells, Fluo-4 calcium fluorescence, agonist mode; active compounds read high | 64,000 compounds, 3% hits | B-score at 10 µM;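 active = fluorescence rise, raw or as B-score row- and column-corrected plate score, outside the 99.7% band of its plate's samples, either direction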
HEK293 NFkB inh = lowers PMA/ionomycin-induced NF-kB signal in HEK293 cells | 62,000 compounds, 0.21% hits | HEK-293 NF-kB luciferase reporter, luminescence | inhibition, % at 3 µM;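 active = inhibition above the mean of all tested compounds plus 3 SD, cut at about 40% in these data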;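 note: 0% = stimulated DMSO wells and 100% = 10 µM reference inhibitor 5653914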
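System – HEK-293 cells with stable firefly luciferase reporter driven by four HIV NF-kB elements · Doses – one dose, 3 µM · Schedule – 1 h compound pre-incubation, 16 h PMA/ionomycin at 37 °C · Technique – luminescence from luciferase substrate reagent · Measure – percent inhibition normalized per plate to DMSO and reference-inhibitor controls · Replicates – tested once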
M1 agonist conf = rat M1 muscarinic agonism, confirmation | CHO-M1 cells, Fluo-4 calcium fluorescence, agonist mode; actives lie on both sides | shares compounds with M1 agonist | fluorescence change (max-min) at 10 µM | 1,700 compounds, 19% hits;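 active = fluorescence change differs from the solvent-only DMSO control mean at a set confidence level in both duplicate runs; inconclusive = differs from solvent-only control mean in just one of two runs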;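 note: an EC20 dose of acetylcholine follows compound addition during the same imaging run; raw fluorescence intensity difference in instrument units with no normalization to controls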
M4 agonist ctr = activates rat M4 receptor in counter-screen for M1 agonists; 1,700 compounds, 9% hits; shares compounds with M1 agonist; AID 1741; fluorescence change (max-min) at 10 µM; CHO M4/Gqi5 cells, Fluo-4 calcium fluorescence, agonist mode; actives lie on both sides;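 active = fluorescence change differing from the plate's solvent-only control wells at 99.7% confidence in both duplicates, whether higher or lower; inconclusive = differs from solvent controls in only one of two duplicates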
Target sequence (P08485 whole entry, looked up): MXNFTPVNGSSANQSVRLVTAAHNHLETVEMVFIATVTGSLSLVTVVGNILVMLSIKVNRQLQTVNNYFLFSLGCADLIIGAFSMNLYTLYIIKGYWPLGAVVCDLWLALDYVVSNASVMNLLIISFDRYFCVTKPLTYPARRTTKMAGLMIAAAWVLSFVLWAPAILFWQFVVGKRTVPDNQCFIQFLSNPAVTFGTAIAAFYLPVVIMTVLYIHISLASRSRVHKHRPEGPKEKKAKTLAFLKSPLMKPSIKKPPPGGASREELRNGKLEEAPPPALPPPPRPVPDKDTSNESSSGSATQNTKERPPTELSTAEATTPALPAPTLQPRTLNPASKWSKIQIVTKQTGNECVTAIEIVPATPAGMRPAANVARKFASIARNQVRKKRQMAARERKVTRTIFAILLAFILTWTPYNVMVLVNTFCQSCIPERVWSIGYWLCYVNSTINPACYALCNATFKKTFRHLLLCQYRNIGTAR
Starred values were filed as active, the others as inactive; u = inconclusive; x = no result shown. This is a sample that favours compounds with a hit; in the whole collection about 9.5% have one here.

SMILES	M1 antagonist	mHtt clearance	Jurkat tox 60K	D1 mod	M1 agonist	HEK293 NFkB inh	M1 agonist conf	M4 agonist ctr
COc1ccc(CCN(Cc2cccs2)S(=O)(=O)c2ccc(-n3cnnn3)cc2)cc1OC	-0.323	59.7	6.9	1.47	4.5*	17.8	u	-66.4*
COC(=O)c1nn(-c2ccc(OC)cc2)c(=O)cc1Oc1cccc(Cl)c1	x	-39.2	x	x	x	x	x	x
COc1cc2[nH]c3c(N4CCN(c5ccccn5)CC4)ncnc3c2cc1OC	-1.32	-0.5	23.2	-4.76*	8.54*	-6.5	-15.7	-50.7
CC(C)Cc1cc(C(=O)Nc2cc(C(F)(F)F)ccc2Cl)no1	x	13.2	x	x	x	x	x	x
Cc1cn(-c2ccc(Br)cc2)[nH]c1=O	0.754	x	-5.4	0.0519	2.13*	-7.2	-18.3	u
CC1CCc2cccc3c2N1c1cc(C#N)c(C#N)cc1O3 (centres undefined)	0.0294	x	-7.5	2.84	11.4*	2.4	u	-16.1
Cc1sc2nc3ccc(N4CCCC4)nn3c(=O)c2c1C	-0.564	x	14.6	x	6.63*	9.3	-8.32	-46.4
COc1ccc(S(=O)(=O)N(Cc2ccccc2)Cc2nc(-c3ccccc3)no2)cc1	-0.745	6.5	6.4	-0.532	23.3*	19.3	5.4	-41.3
CCCCOc1ccc(/C=C/C(=O)NCCc2nc3ccccc3[nH]2)cc1	x	0.1	x	x	x	x	x	x
Cc1cccc(N2CCN(c3nc4ccc(Cl)cc4n4cnnc34)CC2)c1C	-0.013	x	-4.4	-0.441	-1.07	15.7	x	x
c1ccc(CNc2nc3ccccc3n3cnnc23)cc1	x	20.0	x	x	x	x	x	x
Oc1ccc(CNc2ccc(F)cc2)c2cccnc12	0.0369	25.9	0.9	0.241	21.9*	9.7	-20.1	u
COc1cccc2[nH]c3c(N4CCCCC4)ncnc3c12	-0.616	x	2.4	-0.307	0.0658	-4.5	x	x
CCOC(=O)/C(C#N)=C1\Nc2ccccc2N=C1N(CC(C)C)CC(C)C	-0.612	-12.8	x	-1.02	8.11*	x	u	-26.5
Cc1ccc(C(=O)N2CCN(c3cccc(Cl)c3)CC2)cc1C	-0.126	x	37.8*	-0.304	-0.495	12.2	x	x
O=C1C2C3CCCC3=C3CCCC3C2C(=O)N1c1ccc(Cl)cc1 (centres undefined)	-0.902	x	2.2	-0.489	4.17*	6.9	u	-37.6
Cc1c(C(=O)NCCc2ccccc2)oc2ccc(S(=O)(=O)N3CCOCC3)cc12	-1.7	x	x	x	2.29*	25.1	-31*	u
O=C(Nc1ccc(N2CCOCC2)cc1)Nc1ccc2nc(-c3ccco3)c(-c3ccco3)nc2c1	-1.26	-38.9	83.4*	2.66	2.81*	-20.8	-1.57	-19.4
CCCOc1ccc(C2C(C(=O)c3ccco3)=C(O)C(=O)N2CCCn2ccnc2)cc1 (centres undefined)	0.137	-20.5	-0.4	-0.0478	-0.585	1.5	x	x
Cc1c(NC(=O)c2ccc(COc3ccc4ccccc4c3)o2)c(=O)n(-c2ccccc2)n1C	0.0263	x	17.3	-0.497	-2.82*	9.5	-14.1	-52.3
O=C(CCCCCn1c(=S)[nH]c2cc3c(cc2c1=O)OCO3)N1CCN(C2CCCCC2)CC1	-5.08*	-47.0	x	0.661	2.08*	10.9	-23.4	u
COc1ccc(OC)c(S(=O)(=O)N2CCC(C(=O)Nc3cccc(C)c3C)CC2)c1	-0.841	-27.7	-1.6	-1.11	-0.519	0.0	x	x
COc1ccc(OCC(O)Cn2c(=N)n(CCN3CCOCC3)c3ccccc32)cc1 (centres undefined)	-0.0215	x	-4.7	-1.22	7.47*	-3.3	-25.9	-30
COc1ccc(C(=O)N2CCN(c3ccc(C)c(C)c3)CC2)cc1OC	0.03	x	-2.4	0.19	-2.49*	3.9	u	-82.5*
C=C(C)Cn1c(-c2ccc(OC)cc2)nc2ccccc21	-1.13	30.6	x	x	0.314	x	x	x
SMILES	M1 antagonist	mHtt clearance	Jurkat tox 60K	D1 mod	M1 agonist	HEK293 NFkB inh	M1 agonist conf	M4 agonist ctr
CCCCNC(=O)CN1C(=O)C(CC)Oc2ccc(Cl)cc21 (centres undefined)	-0.193	-6.7	-5.7	-1.07	-0.00821	6.7	x	x
Cc1ccc2[nH]c3c(c2c1)CN(C(=O)CN1CCN(c2cccc(C)c2C)CC1)CC3	-0.314	x	3.8	0.00524	-2.96*	9.5	37.4	-5.42
COc1cc2c(cc1OC)C(c1cc3ccccc3oc1=O)=NC(C)(C)C2	x	18.5	x	x	x	x	x	x
Cc1cc2ncn(CCOc3ccccc3C#N)c2cc1C	0.43	14.0	-2.5	0.168	-0.215	11.0	x	x
CCNc1c2c3c(cccc3n(C)c1=O)C(=O)c1ccccc1-2	-17.3*	x	8.7	x	357*	22.6	3230*	2794*
O=C(NCCc1ccc(Cl)cc1)C1CCC(=O)N1Cc1ccc(F)cc1 (centres undefined)	x	8.9	x	x	x	x	x	x
C=CCn1cnc2c(c1=O)c1nc3ccccc3nc1n2/N=C/c1cc(OC)c(OC)c(OC)c1	-2.16*	x	2.2	-0.988	11.1*	18.2	-32.7*	-87.2
O=C(c1ccccc1C(=O)N1CCN(c2ccccc2)CC1)N1CCN(c2ccccc2)CC1	0.256	13.6	3.9	-2.1	3.74*	12.9	5.41	-40.9
Cc1cccc(C(=O)O/N=C2/CC3CCC2(C)C3(C)C)c1 (centres undefined)	x	-9.4	x	x	x	x	x	x
COc1ccccc1/C=c1\sc2nc(-c3ccco3)nn2c1=O	0.0965	-25.9	5.3	-0.283	1.47	13.8	x	x
Cc1cc(C)n2nc(C(=O)Nc3ccc4c(c3)OCO4)nc2n1	0.259	x	3.8	-0.00874	4.45*	13.3	u	-51.9
CCCCCCCCNC(=O)CCNC(=O)c1ccc(C(C)(C)C)cc1	x	68.1	x	x	x	x	x	x
CCOc1ccc(C2C=C(c3ccccc3)Nc3ncnn32)cc1 (centres undefined)	-2.34	0.5	x	x	24.6*	x	202*	150
COCCNc1ncnc2c1cnn2Cc1ccc(Cl)cc1	-0.964	x	4.6	-0.034	3.13*	7.4	u	-44.9
CCOC(=O)C1(Nc2nccs2)Sc2ccccc2NC1=O (centres undefined)	-1.86	17.1	82.6*	1.03	0.478	25.8	x	x
CCOc1ccccc1C(=O)NCC(=O)OCC(=O)N1C(C)CCCC1C (centres undefined)	-0.299	28.6	-2.8	-0.122	-2.55*	18.2	u	-83.7*
CN1C(=O)/C(=C/c2cn(CC(=O)N3CCCCC3)c3ccccc23)c2ccccc21	x	-33.7	x	x	x	x	x	x
O=S(=O)(c1cccs1)N1CCCc2ccccc21	0.931	1.1	3.8	1.32	0.0933	5.5	x	x
COc1ccc(OC)c(S(=O)(=O)N2CCC(C(=O)Nc3ccc(C)c(C)c3)CC2)c1	-0.966	-5.8	-0.6	-2.42	14.9*	15.2	-7.97	u
Cc1cc(NC(=O)CSc2nc(C(C)C)nc3sc4c(c23)CCCC4)no1	0.247	x	-1.7	0.0143	1.26	12.2	x	x
